This is a sample that favours compounds with a hit; in the whole collection about 1.7% have one here.
UCH37 DUB inh – human UCH37 deubiquitinating enzyme inhibition; Q9Y5K5; purified proteasome/UCH37, Ub-AMC cleavage fluorescence; AID 588478; inhibition, % (test concentration not listed); 330,000 compounds, 0.33% hits;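 active = mean inhibition over replicate wells above about 20%, limit read from the data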;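 also: 0% = compound-free wells with enzyme and 100% = wells lacking proteasome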
Target sequence (Q9Y5K5 whole entry, looked up): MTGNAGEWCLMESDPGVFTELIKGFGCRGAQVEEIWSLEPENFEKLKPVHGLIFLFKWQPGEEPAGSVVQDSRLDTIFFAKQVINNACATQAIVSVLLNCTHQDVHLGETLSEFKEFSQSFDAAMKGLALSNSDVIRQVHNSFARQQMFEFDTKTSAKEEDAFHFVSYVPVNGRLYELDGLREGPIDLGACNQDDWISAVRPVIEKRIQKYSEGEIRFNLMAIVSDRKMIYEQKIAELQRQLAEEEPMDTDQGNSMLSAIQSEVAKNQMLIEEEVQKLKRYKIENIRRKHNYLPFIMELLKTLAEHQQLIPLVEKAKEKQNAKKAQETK
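Signal – fluorescence, ex 355 nm, em 460 nm · System – Proteasome-bound UCH37 · Input – 0.15 nM proteasome as dispensed · Timing – 30 min preincubation with enzyme, 25 min cleavage at room temperature · Read-out basis – percent inhibition of cleavage signal versus uninhibited and no-proteasome wells · Medium – Tris-HCl pH 7.4 with ATP-MgCl2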
Rpn11 inh – blocks the human proteasome subunit Rpn11. human 26S proteasome, Ub4-pepOG fluorescence polarization; 20S core pre-blocked with epoxomicin. 360,000 compounds, 0.59% hits. AID 588493. O00487. inhibition, % at 20 µM;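 active = inhibition at 20 µM, scaled to each plate's controls, above about 33%, limit read from the data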
Target sequence (O00487 whole entry, looked up): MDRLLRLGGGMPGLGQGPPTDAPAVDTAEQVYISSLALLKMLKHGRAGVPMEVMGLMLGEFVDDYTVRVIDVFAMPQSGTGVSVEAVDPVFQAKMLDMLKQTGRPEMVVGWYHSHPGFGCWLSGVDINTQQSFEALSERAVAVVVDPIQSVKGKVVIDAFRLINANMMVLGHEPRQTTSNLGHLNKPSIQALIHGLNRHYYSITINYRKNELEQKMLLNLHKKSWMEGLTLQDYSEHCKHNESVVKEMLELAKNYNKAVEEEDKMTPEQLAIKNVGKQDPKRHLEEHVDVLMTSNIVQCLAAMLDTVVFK
PLCg1 inh – inhibitors of human phospholipase C gamma1; P19174; purified PLC-gamma1, fluorogenic substrate, fluorescence; inhibition, % at 12.2 µM; 370,000 compounds, 0.84% hits; in the data active = inhibition above about 9.5%
PLC-beta3 inh – PLC-beta3 (human) inhibition, primary screen; Q01970; Purified PLC-beta3, fluorogenic substrate, fluorescence; 370,000 compounds, 0.18% hits; inhibition, % at 12.2 µM; in the data active = inhibition above about 11%;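 also: 0% = median of compound wells on plate and 100% = full blocker control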
UCH37 reconfirm – confirmation of human UCH37 deubiquitinating enzyme inhibitors; shares compounds with UCH37 DUB inh; Proteasome-bound UCH37, Ub-AMC cleavage fluorescence; inhibition, % at 20 µM; 480 compounds, 27% hits;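 active = average inhibition over replicates above about 50%, so the earlier screening hit is confirmed, limit read from the data; inactive = the rest, counted as false positives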;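 also: based on cleavage rate fitted by regression over a 30 min kinetic read; 0% = proteasome plus Ub-AMC and 100% = Ub-AMC without proteasome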
* marks the source's active call; other numbers are inactive results; x = no result given.

SMILES	UCH37 DUB inh	Rpn11 inh	PLCg1 inh	PLC-beta3 inh	UCH37 reconfirm
COc1ccccc1NC(=O)COC(=O)c1ccc([N+](=O)[O-])s1	72.3*	-3.0	5.8	-1.3	5.0
Clc1ccccc1-c1nc(NN=Cc2cccnc2)c2ccccc2n1	6.2	x	x	x	x
CC1Cc2ccccc2N1C(=O)COC(=O)c1ccc([N+](=O)[O-])o1 (stereo not drawn)	26.4*	-3.7	-0.1	-3.9	31.2
COc1ccccc1NC(=O)COc1ccc(/C=N/NC(=O)CSCc2cc(C)cc(C)c2)cc1	x	4.5	2.8	3.8	x
Cc1cccc(OCC(=O)NCC(=O)NN=Cc2ccccc2)c1	1.2	x	x	x	x
Cc1ccccc1NS(=O)(=O)c1cc(C(=O)NCCC2=CCCCC2)ccc1C	39.8*	-1.5	1.8	1.7	41.4
Cc1ccc(-c2cc(C(=O)NN=Cc3ccco3)n[nH]2)s1	4.6	x	x	x	x
CN(Cc1ccccc1)C(=O)c1cccc(NC(=O)Cc2ccc([N+](=O)[O-])cc2)c1	41.0*	2.4	-1.6	1.9	9.3
Cc1[nH]nc2c1C(c1ccco1)C(C#N)=C(N)O2 (stereo not drawn)	2.8	-1.2	-3.6	-6.3	x
CC(=O)N(/N=C1\Sc2ccccc2C1=O)c1ccc(C)cc1C	x	9.5	-0.1	-2.5	x
Cc1ccc(S(=O)(=O)NCC(c2ccco2)N2CCc3ccccc32)cc1 (stereo not drawn)	7.5	4.3	-3.3	-6.8	x
COc1ccc(NC(=S)Nc2ccc3nsnc3c2)cc1	40.5*	-20.1	-74.2	-100.8	35.9
CN(CC(=O)Nc1ccccc1Cl)C(=O)COC(=O)c1ccc([N+](=O)[O-])s1	75.8*	4.0	-2.5	-3.9	12.9
Cc1ccccc1-n1cc(C(=O)c2cc(Cl)ccc2O)cc(C#N)c1=O	3.1	15.2	2.3	-0.2	x
O=C(NN=Cc1ccc(OC(F)F)cc1)c1ccc(CSc2nc3ccccc3[nH]2)cc1	2.2	x	x	x	x
NS(=O)(=O)c1ccc(NC(=O)COC(=O)c2ccc([N+](=O)[O-])s2)cc1	68.9*	-6.9	5.8	-1.0	-9.4
N#C/C(=C\c1ccc(N2CCOCC2)o1)C(=O)Nc1ccc(O)cc1	28.6*	x	-5.7	-4.5	25.4
CC(=O)NC1=C(NC2CCS(=O)(=O)C2)C(=O)c2ccccc2C1=O (stereo not drawn)	28.1*	11.8	2.2	2.9	26.5
COc1ccc(CSc2n[nH]c(C)n2)cc1[N+](=O)[O-]	3.8	-7.8	5.1	-0.3	x
COc1cc(OC)c(OC)cc1/C=C1\Oc2cc(OCC(=O)N3Cc4ccccc4C[C@H]3C(=O)O)ccc2C1=O	26.5*	x	x	x	18.3
CC1CCCC(NC(=O)COC(=O)c2ccc(Br)o2)C1C (stereo not drawn)	0.4	-1.5	1.8	-2.0	x
O=C(N/N=C/c1cc(Br)ccc1O)c1ccncc1	x	36.4	-27.2	-48.7	x
O=C(NCCC1=CCCCC1)C1COc2ccccc2O1 (stereo not drawn)	46.7*	3.9	1.1	0.3	67.4*
COc1ccc(-c2cn3ccccc3n2)cc1[N+](=O)[O-]	46.4*	-4.9	1.7	4.4	9.6
Cc1cc(=O)[nH]c(NN=Cc2cccc(Br)c2)n1	8.1	x	x	x	x
SMILES	UCH37 DUB inh	Rpn11 inh	PLCg1 inh	PLC-beta3 inh	UCH37 reconfirm
O=C(COC(=O)c1ccc([N+](=O)[O-])o1)NC1CCCCC1	25.9*	1.0	2.5	-3.3	18.6
CC(=NN=Cc1cccc(F)c1)c1nnn(-c2nonc2N)c1C	1.9	x	x	x	x
O=C(NCc1ccccc1)c1ccc(N2CCC3(CC2)CC(c2ccccc2)=NO3)c([N+](=O)[O-])c1	46.9*	-17.9	0.0	5.1	2.7
O=C(NCCC1=CCCCC1)c1ccc(Br)o1	82.6*	3.8	1.5	1.3	90.5*
O=C(COC(=O)c1ccc([N+](=O)[O-])o1)NC1CCCC1	31.9*	1.7	1.2	0.0	10.4
Cc1cc(/C=C2/C(=O)N(C)C(=S)N2C)ccc1N1CCCC1	2.4	x	-3.0	-4.1	x
Nc1nonc1-n1nnc(C(=O)NN=Cc2cccc(F)c2)c1-c1ccccc1	5.2	x	x	x	x
CS(=O)(=O)c1ccc(S(=O)CC(=O)OCc2ccccc2)c([N+](=O)[O-])c1 (stereo not drawn)	43.6*	-1.3	0.8	1.2	21.6
Cc1ccc(N(CC(=O)NC2CCCCC2)C(=O)CCC(=O)Nc2nccs2)cc1	2.2	2.6	0.4	-8.2	x
CCOC(=O)CC1=NN(c2ccccc2)C(=O)/C1=C\c1ccc(OC)cc1OC	35.5*	1.2	-3.4	-0.2	-2.7
COc1ccccc1N(N=C1Sc2ccccc2C1=O)C(C)=O	71.3*	x	x	x	35.2
CCCN1CCC(=NNc2ccc(S(=O)(=O)N3CCOCC3)cc2[N+](=O)[O-])CC1	43.6*	-6.3	2.3	1.9	-0.3
CC(=O)N(N=C1Sc2ccccc2C1=O)c1ccc(C)cc1C	34.8*	x	x	x	26.3
COc1cc(C(C)=NNC(=O)c2ccc(CSc3nncn3C)cc2)cc(OC)c1OC	-2.9	x	x	x	x
CCOC(=O)/C(=C\C=C1/Sc2cc(OCC)c(OCC)cc2N1CC)C(C)=O	29.5*	x	-14.6	-15.1	17.7
CCN(CC)S(=O)(=O)c1ccc(NN=Cc2cc(OC)c(OC)cc2OC)nc1	-134.6	x	x	x	x
CC1CCCCC1NC(=O)COC(=O)c1ccc([N+](=O)[O-])o1 (stereo not drawn)	30.3*	-2.1	-3.5	-9.0	1.5
CN1C2CCC1/C(=C/c1cccn1C)C(=O)/C2=C\c1cccn1C	29.4*	x	-16.6	-21.5	15.1
COc1ccc(CNC(=O)c2cccc(N3CCCC3=O)c2)cc1	4.4	2.4	0.6	-2.5	x
Cc1nc2c(n1O)CCCC2=NO	-0.5	x	x	x	x
COc1ccccc1NS(=O)(=O)c1cc(NC(=O)CCNC(C)=O)ccc1C	0.9	-7.3	0.8	-5.5	x
COc1ccc(NS(=O)(=O)c2cccc(C(=O)NN=C(C)c3cccnc3)c2)cc1	1.0	x	x	x	x
Cc1nn(C)c(Cl)c1CN1CCCC(CCC(=O)NCc2ccccc2F)C1 (stereo not drawn)	2.1	3.1	-0.5	-1.7	x
CC1CCN(CC(=O)Nc2sc3c(c2C#N)CCC3)CC1	37.0*	9.4	0.5	-1.6	9.1
CC(=NNC(=O)C(=O)Nc1ccc(C)cc1)c1ccncc1	2.9	x	x	x	x
SMILES	UCH37 DUB inh	Rpn11 inh	PLCg1 inh	PLC-beta3 inh	UCH37 reconfirm
N#C/C(=C/c1ccc(N2CCOCC2)o1)C(=O)NC1CCCCC1	26.6*	x	-19.9	-28.6	19.3
O=C(O)c1ccc(NN=C/C=C/c2ccc([N+](=O)[O-])o2)cc1	30.2*	x	x	x	36.7
COc1ccc(CC(=O)NCC2CCCN(Cc3ccc(F)c(OC)c3)C2)cc1 (stereo not drawn)	1.4	0.4	0.2	-2.0	x
Cc1onc(-c2ccc(Cl)cc2Cl)c1-c1csc(NN=Cc2ccccc2)n1	-12.6	x	x	x	x
CCOc1cc(C=NNC(=O)c2cccs2)cc([N+](=O)[O-])c1O	29.7*	x	x	x	39.7
Cc1ccc(/C=C(\C#N)C(=O)NCC2CCCO2)o1 (stereo not drawn)	13.2	-8.4	0.5	-2.9	x
Cc1ccc(NC(=O)COC(=O)c2ccc([N+](=O)[O-])s2)c(C)c1	31.4*	-0.1	-1.0	0.6	20.0
COc1ccc(NC(=O)/C(C#N)=C\c2ccc(N3CCOCC3)o2)cc1	27.2*	x	-12.7	-15.1	14.2
